Shown is part of a subset that was picked to be rich in hits.
YB-1 expression: YB-1 expression inhibition; U2OS, qRT-PCR YB-1 vs CDIP delta delta Cp, 16 h; hits give high values; zero = DMSO, each unit about twofold; actives 0.37% (n = 30,000); delta delta Cp (YB-1 minus CDIP) (no concentration beside the values);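 active = delta delta Cp rounded down to an integer at or above 3, about 3 SD of DMSO wells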;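 note: higher means less YB-1 transcript or more CDIP transcript relative to DMSO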
INS-1E ATP HTS: INS-1E beta cell protection from cytokine death; actives 0.1% (n = 20,000); AID 488910; protection from cytokine-induced ATP loss, % at 10 µM; INS-1E cytokine-induced death, ATP luminescence, 48 h; normalised: neutral wells 0, positive control 100;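 active = mean replicate protection from cytokine-induced ATP loss at least 50% and at least 75% of replicates each reaching 50%; inconclusive = meets only one of the two criteria, mean or replicate share; inactive = fails both the mean and replicate share criteria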
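assay system = INS-1E rat insulinoma cells | amount = 8000 cells per well | medium = phenol-red-free RPMI with 5% fetal bovine serum | doses = one compound concentration, pin transfer | timing = 48 h cytokine plus compound treatment, 10 min reagent incubation | also added = IL-1β, TNF-α and IFN-γ cytokine mix | signal = CellTiter-Glo luminescence measuring cellular ATP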
T cruzi HTS: inhibitors of intracellular Trypanosoma cruzi. activity score (inhibition), % at 5.01 µM. intracellular Trypanosoma cruzi in host cells, plate reader. AID 651903. actives 4.9% (n = 22,000); in the data active = activity score above about 55%; inconclusive = no clear call, values can overlap the other calls;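 note: parasites and compound incubated about four days before reading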
Numbers stand for hits; 0 = inactive; ? = inconclusive; - = no result given.

SMILES	YB-1 expression	INS-1E ATP HTS	T cruzi HTS
C[C@H]1CN([C@@H](C)CO)C(=O)c2cc(NC(=O)Nc3cccc4ccccc34)ccc2O[C@H]1CN(C)Cc1ccc(Cl)c(Cl)c1	0	-	0
C[C@@H]1CN([C@H](C)CO)C(=O)Cc2cc(NC(=O)C3CCCCC3)ccc2O[C@H]1CN(C)Cc1ccccc1	0	0	0
Cc1ccc(S(=O)(=O)Nc2cccc3c2O[C@H](CN(C)Cc2ccc(C(=O)Nc4ccccc4N)cc2)[C@@H](C)CN([C@@H](C)CO)C3=O)cc1	0	0	0
CC1(C)C2CC(=O)O[C@@]3(C)C4=CC(=O)O[C@@H](c5ccoc5)[C@]4(C)CCC3[C@@]2(C)C=C[C@H]1O (stereo partly specified)	0	-	-
C[C@@H]1CN([C@@H](C)CO)C(=O)Cc2cc(NC(=O)Nc3ccc(C(F)(F)F)cc3)ccc2O[C@@H]1CN(C)Cc1ccc(C(F)(F)F)cc1	0	0	64.3
CC1(C)C=Cc2c(c3occc3c3oc(-c4ccccc4)cc(=O)c23)O1	0	-	-
C[C@@H]1CCCCO[C@H](CN(C)S(=O)(=O)c2cccs2)[C@@H](C)CN([C@H](C)CO)C(=O)c2cc(NC(=O)Nc3ccc(C(F)(F)F)cc3)ccc2O1	0	0	62.4
CCC(C)CC(C)/C=C\C1OC2=C(C(=O)OC2(C)O)C(O)C1O (stereo unspecified)	0	-	-
C[C@H](CO)N1C[C@H](C)[C@H](CN(C)Cc2ccc(C(F)(F)F)cc2)Oc2ccc(NC(=O)Nc3ccc4c(c3)OCO4)cc2CC1=O	0	0	67.2
C[C@@H]1CN([C@H](C)CO)C(=O)c2cc(NS(=O)(=O)c3ccc(Cl)cc3)ccc2O[C@@H]1CN(C)Cc1ccc(Cl)c(Cl)c1	0	0	85.3
C[C@@H]1CN([C@H](C)CO)C(=O)Cc2cc(NC(=O)Nc3cccc4ccccc34)ccc2O[C@H]1CN(C)Cc1ccc(Cl)c(Cl)c1	0	0	0
COc1cc(-c2oc3cc(O)cc(O)c3c(=O)c2O[C@@H]2O[C@H](CO[C@@H]3O[C@@H](C)[C@H](O)[C@@H](O)[C@H]3O)[C@H](O)[C@H](O)[C@H]2O)ccc1O	0	-	-
CC(C)(C)SC(=O)c1cccnc1SCCS(=O)(=O)c1cccc(C(F)(F)F)c1	0	-	-
C[C@H](CO)N1C[C@H](C)[C@H](CN(C)S(=O)(=O)c2cccc(F)c2)Oc2ncc(-c3cc4ccccc4o3)cc2C1=O	0	0	64
CSc1nc2cc(C)nn2c(-c2ccco2)c1C#N	0	-	-
Cc1ccc(S(=O)(=O)Nc2cccc3c2O[C@@H](CN(C)S(=O)(=O)c2ccc(Cl)cc2)[C@@H](C)CN([C@H](C)CO)C3=O)cc1	0	0	58
COc1ccc(S(=O)(=O)Nc2ccc3c(c2)C(=O)N([C@H](C)CO)C[C@H](C)[C@@H](CN(C)S(C)(=O)=O)O3)cc1	15.5	0	0
C[C@H]1CN([C@@H](C)CO)C(=O)Cc2cc(NC(=O)Nc3ccc4c(c3)OCO4)ccc2O[C@H]1CN(C)C(=O)Nc1ccc(C(F)(F)F)cc1	0	0	0
C[C@@H]1CN([C@@H](C)CO)C(=O)c2cc(N(C)C)ccc2O[C@@H]1CN(C)Cc1ccc(C(=O)Nc2ccccc2N)cc1	0	0	61
CCc1cccc2c(C(C(=O)c3ccccc3)c3c[nH]c4c(CC)cccc34)c[nH]c12	0	-	-
Cc1ccc(S(=O)(=O)Nc2ccc3c(c2)C(=O)N([C@@H](C)CO)C[C@H](C)[C@@H](CN(C)Cc2ccc(Cl)c(Cl)c2)O3)cc1	0	0	0
C[C@@H]1CCCCO[C@H](CN(C)Cc2ccc(Cl)c(Cl)c2)[C@@H](C)CN([C@H](C)CO)C(=O)c2cc(NS(=O)(=O)c3cccs3)ccc2O1	0	0	0
C[C@H](CO)N1C[C@H](C)[C@H](CN(C)Cc2ccc(Cl)c(Cl)c2)Oc2ccc(NC(=O)C3CCCCC3)cc2C1=O	0	0	0
C[C@H]1CN([C@@H](C)CO)C(=O)Cc2cc(NS(=O)(=O)c3ccc(Cl)cc3)ccc2O[C@H]1CN(C)Cc1ccccc1	0	0	75.5
C[C@H](CO)N1C[C@H](C)[C@H](CN(C)Cc2ccccc2)Oc2ccc(NS(=O)(=O)c3ccccc3)cc2CC1=O	0	0	0
SMILES	YB-1 expression	INS-1E ATP HTS	T cruzi HTS
C[C@H](CO)N1C[C@H](C)[C@H](CN(C)C(=O)NC2CCCCC2)Oc2c(NS(=O)(=O)c3ccc(F)cc3)cccc2C1=O	0	0	59
COc1ccc(S(=O)(=O)Nc2ccc3c(c2)CC(=O)N([C@@H](C)CO)C[C@@H](C)[C@@H](CN(C)S(=O)(=O)c2ccc(F)cc2)O3)cc1	0	0	63.5
COc1ccc(Br)cc1COC(=O)C1c2ccccc2Oc2ccccc21	0	-	-
C[C@H](CO)N1C[C@H](C)[C@H](CN(C)C(=O)Nc2ccccc2)Oc2c(NC(=O)Nc3cccc4ccccc34)cccc2C1=O	0	0	63.4
C[C@@H]1CN([C@H](C)CO)C(=O)Cc2cc(NC(=O)c3ccncc3)ccc2O[C@@H]1CN(C)Cc1ccc(C(=O)Nc2ccccc2N)cc1	0	0	0
C[C@H]1CN([C@@H](C)CO)C(=O)c2cc(NS(=O)(=O)c3ccc(Cl)cc3)ccc2O[C@@H]1CN(C)Cc1ccc(Cl)c(Cl)c1	0	0	0
C[C@@H]1CN([C@H](C)CO)C(=O)Cc2cc(NC(=O)Cc3cn(C)c4ccccc34)ccc2O[C@@H]1CN(C)Cc1ccccc1	0	0	0
CCCN(C)C[C@@H]1Oc2ncc(-c3cc4ccccc4o3)cc2C(=O)N([C@H](C)CO)C[C@@H]1C	0	-	?
C=C1C(C2(C)C=CC(=O)C(C)(C)C2CC(=O)OC)CC[C@@]2(C)[C@H](c3ccoc3)OC(=O)C3OC132 (stereo partly specified)	0	-	-
C[C@@H]1CN([C@H](C)CO)C(=O)c2cccc(NS(=O)(=O)c3ccc(F)cc3)c2O[C@H]1CN(C)Cc1ccc(-c2ccccc2)cc1	0	0	0
C(=NCc1ccco1)c1cn(-c2ccccc2)nc1-c1ccccc1	0	-	-
OCc1nc(-c2cc(C(F)(F)F)cc(C(F)(F)F)c2)cs1	0	-	-
O=C1SC(=S)N/C1=C/c1cccc(O)c1	0	-	-
Cc1noc(C)c1NC(=O)Nc1ccc2c(c1)C(=O)N([C@H](C)CO)C[C@H](C)[C@@H](CN(C)Cc1ccc(Cl)c(Cl)c1)OCCCC[C@@H](C)O2	6.11	0	0
C[C@H](CO)N1C[C@H](C)[C@H](CN(C)Cc2ccc(Oc3ccccc3)cc2)Oc2c(NC(=O)c3ccc(-c4nccs4)cc3)cccc2C1=O	0	0	86
CC1C(c2ccccc2)CC(C(=O)O)C1(C)C (stereo unspecified)	0	-	-
C[C@@H]1CN([C@H](C)CO)C(=O)c2cccc(NC(=O)c3ccc(-c4nccs4)cc3)c2O[C@H]1CN(C)Cc1ccc(Oc2ccccc2)cc1	0	0	81
